Data as given in ChEMBL document CHEMBL4371033, “Highly Potent and Selective Plasmin Inhibitors Based on the Sunflower Trypsin Inhibitor-1 Scaffold Attenuate Fibrinolysis in Plasma” (J Med Chem, 2019).
Residues, ends and D or L forms follow the SMILES beside them.

Experiments:
Prothrombin = Prothrombin (Homo sapiens, UniProt P00734); test: Inhibition of human thrombin using Ac-ATPR-pNA as substrate after 30 mins relative to untreated control
Plasminogen [1] = biological target: T1, Plasminogen (Homo sapiens, UniProt P00747); test: Inhibition of plasmin in human plasma assessed as reduction in tPA and thrombin-induced fibrinolysis at 200 nM by fibrin light scattering analysis relative to control; assay type: cell-free
T1 sequence (P00747 97-580 limits assumed): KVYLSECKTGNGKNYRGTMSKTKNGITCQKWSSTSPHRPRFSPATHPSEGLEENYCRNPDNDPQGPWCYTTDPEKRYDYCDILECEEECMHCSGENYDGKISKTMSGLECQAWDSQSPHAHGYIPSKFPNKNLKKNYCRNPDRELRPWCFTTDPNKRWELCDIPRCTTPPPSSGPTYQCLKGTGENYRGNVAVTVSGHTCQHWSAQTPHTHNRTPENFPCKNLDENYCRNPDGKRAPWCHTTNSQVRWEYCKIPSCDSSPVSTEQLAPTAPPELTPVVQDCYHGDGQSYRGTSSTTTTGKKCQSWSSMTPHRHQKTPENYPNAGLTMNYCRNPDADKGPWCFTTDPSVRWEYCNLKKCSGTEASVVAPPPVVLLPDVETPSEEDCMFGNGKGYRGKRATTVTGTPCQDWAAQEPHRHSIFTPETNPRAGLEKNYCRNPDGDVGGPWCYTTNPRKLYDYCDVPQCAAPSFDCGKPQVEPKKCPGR
T1 sequence (P00747 581-810 limits assumed): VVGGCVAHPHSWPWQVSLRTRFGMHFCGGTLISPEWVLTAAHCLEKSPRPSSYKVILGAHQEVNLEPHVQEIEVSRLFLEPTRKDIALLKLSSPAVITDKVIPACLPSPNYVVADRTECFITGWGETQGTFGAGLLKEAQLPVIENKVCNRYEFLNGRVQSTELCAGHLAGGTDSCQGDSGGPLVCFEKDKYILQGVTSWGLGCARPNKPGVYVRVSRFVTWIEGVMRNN
Outline: (§1)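 Pooled citrated human plasma with inhibitor in Tris-HCl pH 7.4, 150 mM NaCl, 30 mM CaCl2, plasma 1:5 final. Clotting and lysis started with tPA (1.5 nM) and thrombin (2.5 nM). Fibrin formation and lysis followed by light scattering at 405 nm over 1 h. Mean of three independent experiments, each with 12 technical replicates.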

Homo sapiens [2] = species on record: Homo sapiens; test: Selectivity index, ratio of IC50 for inhibition of activated beta-factor 11 (unknown origin) to IC50 for Inhibition of human plasmin
Plasminogen [3] = biological target: T1, Plasminogen; test: Inhibition of plasmin in human plasma assessed as reduction in tPA and thrombin-induced fibrinolysis at 400 nM by fibrin light scattering analysis relative to control; assay type: cell-free; outline: as §1
Plasma kallikrein = Plasma kallikrein (Homo sapiens, UniProt P03952); test: Inhibition of plasma KLK (unknown origin) using Ac-NLTR-pNA as substrate after 30 mins relative to untreated control
Sequence of Plasma kallikrein (P03952 20-390 limits assumed): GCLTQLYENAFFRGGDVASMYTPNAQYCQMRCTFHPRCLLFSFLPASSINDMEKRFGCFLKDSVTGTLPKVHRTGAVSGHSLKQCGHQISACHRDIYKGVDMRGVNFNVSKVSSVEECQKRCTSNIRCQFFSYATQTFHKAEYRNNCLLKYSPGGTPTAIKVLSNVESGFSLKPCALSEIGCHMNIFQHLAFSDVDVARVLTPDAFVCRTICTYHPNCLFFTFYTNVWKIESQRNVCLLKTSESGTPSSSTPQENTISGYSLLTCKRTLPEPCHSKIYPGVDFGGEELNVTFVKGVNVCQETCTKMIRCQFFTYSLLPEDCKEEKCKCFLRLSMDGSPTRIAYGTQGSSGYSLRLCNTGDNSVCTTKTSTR
Sequence of Plasma kallikrein (P03952 391-638 limits assumed): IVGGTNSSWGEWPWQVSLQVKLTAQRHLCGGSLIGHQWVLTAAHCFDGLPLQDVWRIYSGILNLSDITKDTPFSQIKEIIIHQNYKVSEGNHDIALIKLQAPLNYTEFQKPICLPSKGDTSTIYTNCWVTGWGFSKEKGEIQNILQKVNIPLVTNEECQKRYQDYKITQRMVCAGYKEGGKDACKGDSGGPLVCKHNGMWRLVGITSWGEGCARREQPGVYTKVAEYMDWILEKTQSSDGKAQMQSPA

Homo sapiens [4] = species on record: Homo sapiens; test: Selectivity index, ratio of IC50 for inhibition of activated beta-factor 12 (unknown origin) to IC50 for Inhibition of human plasmin
Homo sapiens [5] = species on record: Homo sapiens; test: Selectivity index, ratio of IC50 for inhibition of matriptase (unknown origin) to IC50 for Inhibition of human plasmin
Plasminogen [6] = biological target: T1, Plasminogen; test: Inhibition of human plasmin assessed as dissociation rate constant using Ac-RM(O2)YR-pNA as substrate after 30 mins
Outline: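 koff from the Baici and Gyger-Marazzi method: the lag phase before steady-state hydrolysis was compared between protease/inhibitor preincubated and substrate plus inhibitor added together. Human plasmin in 100 mM Tris pH 8.0, 100 mM NaCl, 0.005% Triton X-100, pNA substrate read at 405 nm.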

Coagulation factor XII = biological target: T2, Coagulation factor XII (Homo sapiens, UniProt P00748); test: Inhibition of activated beta-factor 12 (unknown origin) using Ac-QRFR-pNA as substrate after 30 mins relative to untreated control
T2 sequence (P00748 whole entry): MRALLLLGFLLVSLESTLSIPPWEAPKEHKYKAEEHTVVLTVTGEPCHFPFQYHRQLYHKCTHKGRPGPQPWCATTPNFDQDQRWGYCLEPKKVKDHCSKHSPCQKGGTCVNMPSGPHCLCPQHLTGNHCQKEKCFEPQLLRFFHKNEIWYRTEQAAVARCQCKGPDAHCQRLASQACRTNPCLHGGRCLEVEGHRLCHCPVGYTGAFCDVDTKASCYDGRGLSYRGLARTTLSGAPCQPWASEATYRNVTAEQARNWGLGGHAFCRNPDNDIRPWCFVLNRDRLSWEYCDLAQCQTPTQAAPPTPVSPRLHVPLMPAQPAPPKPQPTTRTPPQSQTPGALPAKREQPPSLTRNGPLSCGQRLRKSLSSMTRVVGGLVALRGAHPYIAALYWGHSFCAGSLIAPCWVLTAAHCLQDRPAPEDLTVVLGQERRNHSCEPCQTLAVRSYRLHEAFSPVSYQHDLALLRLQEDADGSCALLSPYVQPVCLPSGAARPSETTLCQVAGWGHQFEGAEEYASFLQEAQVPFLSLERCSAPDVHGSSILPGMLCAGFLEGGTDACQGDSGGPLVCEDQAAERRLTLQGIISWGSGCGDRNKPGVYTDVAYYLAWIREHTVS

Homo sapiens [7] = species on record: Homo sapiens; test: Selectivity index, ratio of IC50 for inhibition of plasma KLK (unknown origin) to IC50 for Inhibition of human plasmin
Coagulation factor IX = Coagulation factor IX (Homo sapiens, UniProt P00740); test: Inhibition of activated beta-factor 9 (unknown origin) using Boc-QGR-MCA as substrate after 30 mins relative to untreated control
Sequence of Coagulation factor IX (P00740 47-191 limits assumed): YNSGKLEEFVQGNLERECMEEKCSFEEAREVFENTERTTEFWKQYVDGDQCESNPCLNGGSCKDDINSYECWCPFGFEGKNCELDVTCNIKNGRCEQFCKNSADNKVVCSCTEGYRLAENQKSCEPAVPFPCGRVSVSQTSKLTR
Sequence of Coagulation factor IX (P00740 227-461 limits assumed): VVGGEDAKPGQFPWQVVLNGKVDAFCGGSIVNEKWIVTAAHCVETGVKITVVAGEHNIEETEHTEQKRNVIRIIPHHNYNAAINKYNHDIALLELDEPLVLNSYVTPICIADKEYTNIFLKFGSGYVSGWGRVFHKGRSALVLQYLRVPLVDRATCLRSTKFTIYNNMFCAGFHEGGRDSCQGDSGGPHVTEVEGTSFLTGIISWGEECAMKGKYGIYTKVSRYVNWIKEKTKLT

Serine protease 1 = biological target: T3, Serine protease 1 (Bos taurus, UniProt P00760); test: Inhibition of bovine cationic trypsin using Bz-FVR-pNA as substrate after 30 mins
T3 sequence (P00760 whole entry): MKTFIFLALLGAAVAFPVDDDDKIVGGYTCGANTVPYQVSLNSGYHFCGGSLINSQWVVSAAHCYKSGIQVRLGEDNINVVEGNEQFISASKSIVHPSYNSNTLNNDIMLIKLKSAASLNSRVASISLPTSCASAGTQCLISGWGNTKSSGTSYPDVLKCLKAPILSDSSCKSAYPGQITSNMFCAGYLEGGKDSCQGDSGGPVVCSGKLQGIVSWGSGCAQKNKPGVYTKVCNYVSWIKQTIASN

Homo sapiens [8] = species on record: Homo sapiens; test: Selectivity index, ratio of IC50 for inhibition of activated factor 10 (unknown origin) to IC50 for Inhibition of human plasmin
[9] = biological target: Tissue-type plasminogen activator (Homo sapiens, UniProt P00750); test: Inhibition of tPA (unknown origin) using Z-Pyr-Gly-Arg-MCA as substrate after 30 mins relative to untreated control
Sequence of Tissue-type plasminogen activator (P00750 whole entry): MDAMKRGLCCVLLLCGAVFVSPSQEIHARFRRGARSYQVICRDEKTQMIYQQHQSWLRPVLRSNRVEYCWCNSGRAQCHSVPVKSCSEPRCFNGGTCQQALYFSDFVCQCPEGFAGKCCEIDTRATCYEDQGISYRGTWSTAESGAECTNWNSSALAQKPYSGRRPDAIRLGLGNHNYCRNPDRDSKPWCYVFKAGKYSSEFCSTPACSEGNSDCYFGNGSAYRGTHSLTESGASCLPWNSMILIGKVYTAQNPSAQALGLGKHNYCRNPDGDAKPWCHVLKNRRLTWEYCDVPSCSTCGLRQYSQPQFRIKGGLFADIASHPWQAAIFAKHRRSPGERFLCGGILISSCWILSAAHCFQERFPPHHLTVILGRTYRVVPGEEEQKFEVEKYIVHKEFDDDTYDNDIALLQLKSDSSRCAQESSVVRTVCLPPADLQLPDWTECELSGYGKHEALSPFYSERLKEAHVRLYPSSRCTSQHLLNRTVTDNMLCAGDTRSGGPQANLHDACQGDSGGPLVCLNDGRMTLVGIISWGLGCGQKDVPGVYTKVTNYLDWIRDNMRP

Coagulation factor X = Coagulation factor X (Homo sapiens, UniProt P00742); test: Inhibition of activated factor 10 (unknown origin) using Ac-QRSR-pNA as substrate after 30 mins relative to untreated control
Sequence of Coagulation factor X (P00742 41-179 limits assumed): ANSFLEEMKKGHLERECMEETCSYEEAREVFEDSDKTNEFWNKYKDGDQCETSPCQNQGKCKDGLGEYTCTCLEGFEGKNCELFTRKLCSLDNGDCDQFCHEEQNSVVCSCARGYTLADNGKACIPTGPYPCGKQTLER
Sequence of Coagulation factor X (P00742 235-488 limits assumed): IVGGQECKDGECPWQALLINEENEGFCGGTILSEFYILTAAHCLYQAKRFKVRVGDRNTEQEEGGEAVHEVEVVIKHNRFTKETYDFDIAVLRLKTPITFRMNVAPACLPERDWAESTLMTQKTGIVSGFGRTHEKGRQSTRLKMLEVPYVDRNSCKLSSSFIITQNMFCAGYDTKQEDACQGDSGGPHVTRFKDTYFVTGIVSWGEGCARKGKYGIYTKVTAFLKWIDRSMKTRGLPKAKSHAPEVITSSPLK

[10] = biological target: T4, Suppressor of tumorigenicity 14 protein (Homo sapiens, UniProt Q9Y5Y6); test: Inhibition of matriptase (unknown origin) using Boc-QAR-MCA as substrate after 30 mins relative to untreated control
T4 sequence (Q9Y5Y6 whole entry): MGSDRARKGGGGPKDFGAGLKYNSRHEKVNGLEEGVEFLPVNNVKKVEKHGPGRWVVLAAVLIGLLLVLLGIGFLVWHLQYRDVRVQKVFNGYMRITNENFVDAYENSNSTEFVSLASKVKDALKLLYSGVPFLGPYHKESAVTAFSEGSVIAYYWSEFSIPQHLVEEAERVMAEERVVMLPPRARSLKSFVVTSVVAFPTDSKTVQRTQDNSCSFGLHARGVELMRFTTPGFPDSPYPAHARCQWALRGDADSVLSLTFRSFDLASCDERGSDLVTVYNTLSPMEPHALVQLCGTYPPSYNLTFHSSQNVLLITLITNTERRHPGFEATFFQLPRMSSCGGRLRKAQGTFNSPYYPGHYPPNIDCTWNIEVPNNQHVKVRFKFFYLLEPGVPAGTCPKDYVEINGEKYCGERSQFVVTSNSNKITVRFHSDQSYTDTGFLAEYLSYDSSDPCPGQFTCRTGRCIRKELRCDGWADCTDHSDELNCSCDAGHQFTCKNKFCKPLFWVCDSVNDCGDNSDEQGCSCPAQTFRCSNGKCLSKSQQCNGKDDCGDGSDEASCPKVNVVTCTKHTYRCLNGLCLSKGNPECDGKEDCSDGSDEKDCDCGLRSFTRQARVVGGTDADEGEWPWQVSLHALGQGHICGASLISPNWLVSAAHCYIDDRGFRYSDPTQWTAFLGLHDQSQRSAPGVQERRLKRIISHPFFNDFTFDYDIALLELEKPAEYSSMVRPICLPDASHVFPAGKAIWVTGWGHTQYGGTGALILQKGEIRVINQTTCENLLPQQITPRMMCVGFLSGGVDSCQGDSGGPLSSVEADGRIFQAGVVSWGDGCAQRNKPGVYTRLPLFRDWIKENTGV

Ki (Prothrombin): > 50 µM | inhibition (Plasminogen [1]): 90% | Ratio IC50 (Homo sapiens [2]): > 1e+06 | inhibition (Plasminogen [3]): 100% | Ki (Plasma kallikrein): > 50 µM | Ratio IC50 (Homo sapiens [4]): > 1e+06 | Ratio IC50 (Homo sapiens [5]): > 1e+06 | K (Plasminogen [6]): 9.9 ×10⁻⁴ /s | Ki (Coagulation factor XII): > 50 µM | Ratio IC50 (Homo sapiens [7]): > 1e+06 | Ki (Coagulation factor IX): > 50 µM | Ki (Serine protease 1): 0.16 µM | Ratio IC50 (Homo sapiens [8]): > 1e+06 | Ki [9]: > 50 µM | Ki (Coagulation factor X): > 50 µM | Ki [10]: > 50 µM
SMILES: CC[C@H](C)[C@@H]1NC(=O)[C@@H]2CCCN2C(=O)[C@@H]2CCCN2C(=O)[C@H](CCCCN)NC(=O)[C@H](CO)NC(=O)[C@H](CCCCN)NC(=O)[C@H](Cc2ccc(O)cc2)NC(=O)[C@@H]2CSSC[C@H](NC1=O)C(=O)N[C@@H](Cc1ccccc1)C(=O)N1CCC[C@H]1C(=O)N[C@@H](CC(=O)O)C(=O)NCC(=O)N[C@@H](CCCNC(=N)N)C(=O)N2 (HELM PEPTIDE1{C.F.P.D.G.R.C.Y.K.S.K.P.P.I}$PEPTIDE1,PEPTIDE1,1:R3-7:R3|PEPTIDE1,PEPTIDE1,1:R1-14:R2$$$V2.0)
